Values joined by “and” are separate entries in the source; they are usually repeats but may differ in a detail not shown here. Equal entries are not always repeated.
Columns and labels:
P388 [1] = assay: Maximum % T/C with mitomycin C against P-388 murine leukemia cells in mice.; type: functional, Mus musculus
In short: (§1)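 P-388 ascites leukemia, 10⁶ cells implanted ip in female CDF₁ mice. Six mice per dose, with 10 saline-injected controls. A six-mouse mitomycin C group was run at each dose in the same experiment. % T/C = median survival time treated/control × 100 at the optimal dose. MED is the lowest dose giving T/C ≥ 125.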

P388 [2] = assay: Maximum % T/C against P-388 murine leukemia cells in mice.; type: functional, Mus musculus; in short: as §1
L1210 [3] = assay: Minimum effective dose required for antitumor activity against L-1210 leukemia cells in mice.; type: functional; conditions: Mus musculus, read-out: MED
In short: (§2)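 L-1210 leukemia in mice, run by the standard NCI protocol with one dose on day 1. % T/C is based on survival. Repeated assays are reported as both values.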

P388 [4] = assay: Optimal dose required for antitumor activity against P-388 murine leukemia cells in mice.; type: functional, Mus musculus; in short: as §1
[5] = Therapeutic ratio as optimal dose/minimal effective dose; type: ADME; conditions: mouse, p388; read-out: TR
L1210 [6] = assay: Optimal dose required for antitumor activity L-1210 leukemia cells in mice.; type: functional, Mus musculus; in short: as §2
L1210 [7] = assay: Maximum % T/C against L-1210 leukemia cells in mice.; type: functional, Mus musculus; in short: as §2
P388 [8] = assay: Minimum effective dose required for antitumor activity against P-388 murine leukemia cells; type: functional; conditions: Mus musculus, read-out: MED; in short: as §1
[9] = Partition coefficient (logP); type: physicochemical; conditions: octanol/water
B16 [10] = assay: (§3) Average weight change after ip administration in B-16 melanoma in mice (dose mg/kg/day); type: functional, Mus musculus
In short: (§4)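 B-16 melanoma in mice, run by the standard NCI protocol. Drug given ip on days 1, 4 and 7, ten mice per dose. Read-outs were median survival time as % T/C of controls and average body-weight change in g.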

B16 [11] = assay: Median survival time (% T/C) after ip administration in B-16 melanoma in mice (dose mg/kg/day); type: functional, Mus musculus; in short: as §4
B16 [12] = assay: Average weight change after ip administration of in B-16 melanoma in mice (dose mg/kg/day); type: functional, Mus musculus; in short: as §4
P388 [13] = assay: Leukopenia % change in WBC at optimal dose on 3rd day.; type: functional, Mus musculus
B16 [14] = assay: as §3; type: functional, Mus musculus; in short: as §4; remark: listed apart in the source

Structure (SMILES) | T/C (P388 [1]) | T/C (P388 [2]) | minimal effective dose (L1210 [3]) | Dose (P388 [4]) | selectivity ratio [5] | Dose (L1210 [6]) | T/C (L1210 [7]) | minimal effective dose (P388 [8]) | logP [9] | Average weight change (B16 [10]) | T/C (B16 [11]) | Average weight change (B16 [12]) | Change in WBC (P388 [13]) | Average weight change (B16 [14])
COC12[C@@H]3N[C@@H]3CN1C1=C(C(=O)C(NCCN(C)C)=C(C)C1=O)[C@@H]2COC(N)=O (some centres not stated) | 161% | 233% | 6 mg/kg | 12.8 mg/kg | 32 | 12 mg/kg | 136% | 0.4 mg/kg | – | – | – | – | – | –
COC12[C@@H]3N[C@@H]3CN1C1=C(C(=O)/C(=N/CCN)C(C)=C1O)[C@@H]2COC(N)=O (some centres not stated) | 156% | 178% | – | 3.3 mg/kg | 8 | – | – | 0.4 mg/kg | -0.84 | – | – | – | – | –
COC12[C@@H]3N[C@@H]3CN1C1=C(C(=O)C(NCCc3ccccc3)=C(C)C1=O)[C@@H]2COC(N)=O (some centres not stated) | 194% | – | – | 25.6 mg/kg | 16 | – | – | – | 2.48 | – | – | – | – | –
COC12[C@@H](COC(N)=O)C3=C(C(O)=C(C)/C(=N\CCS)C3=O)N1C[C@@H]1[C@H]2N1C (some centres not stated) | 268% | 179% | 12 mg/kg | 25.6 mg/kg | 8 | 48 mg/kg | 129% | 3.2 mg/kg | – | – | – | – | – | –
CCSCC/N=C1/C(=O)C2=C(C(O)=C1C)N1C[C@H]3N[C@H]3C1(OC)[C@H]2COC(N)=O (some centres not stated) | 268% | 205% | 12 mg/kg | 12.8 mg/kg | 8 | 24 mg/kg | 141% | 1.6 mg/kg | 1.66 | -1.2 g and -0.8 g | 190% and 175% and 144% | -1.7 g | – | –
COC12[C@@H]3N[C@@H]3CN1C1=C(C(=O)C(NCCc3ccc(O)c(O)c3)=C(C)C1=O)[C@@H]2COC(N)=O (some centres not stated) | 233% | 139% | – | 12.8 mg/kg | 1 | – | – | 12.8 mg/kg | – | – | – | – | – | –
COC12[C@@H]3N[C@@H]3CN1C1=C(C(=O)/C(=N/CCO)C(C)=C1O)[C@@H]2COC(N)=O (some centres not stated) | 228% | 228% | – | 25.6 mg/kg | 16 | – | – | 1.6 mg/kg | -0.81 | – | – | – | -38% | –
COC12[C@@H]3N[C@@H]3CN1C1=C(C(=O)/C(=N/CCN3CCCC3)C(C)=C1O)[C@@H]2COC(N)=O (some centres not stated) | 211% | 194% | 5 mg/kg | 12.8 mg/kg | 32 | 5 mg/kg | 125% | 0.4 mg/kg | – | – | – | – | -64% | –
COC12[C@@H]3N[C@@H]3CN1C1=C(C(=O)/C(=N/CCN3CCOCC3)C(C)=C1O)[C@@H]2COC(N)=O (some centres not stated) | 211% | 150% | 48 mg/kg | 25.6 mg/kg | 4 | 96 mg/kg | 132% | 6.4 mg/kg | – | – | – | – | – | –
COC12[C@@H]3N[C@@H]3CN1C1=C(C(=O)/C(=N/CCc3ccc(O)cc3)C(C)=C1O)[C@@H]2COC(N)=O (some centres not stated) | 288% | 218% | 12 mg/kg | 25.6 mg/kg | 16 | 48 mg/kg | 125% | 1.6 mg/kg | – | – | – | – | – | –
COC12[C@@H]3N[C@@H]3CN1C1=C(C(=O)C(N[C@@H]3CC3c3ccccc3)=C(C)C1=O)[C@@H]2COC(N)=O (some centres not stated) | 233% | 200% | – | 25.6 mg/kg | 16 | – | – | 1.6 mg/kg | – | – | – | – | – | –
COC12[C@@H]3N[C@@H]3CN1C1=C(C(=O)C(NCCC#N)=C(C)C1=O)[C@@H]2COC(N)=O (some centres not stated) | 268% | 232% | 3 mg/kg | 6.4 mg/kg | 16 | 12 mg/kg | 130% | 0.4 mg/kg | -0.49 | – | – | – | -40% | –
CCN1CCCC1C/N=C1/C(=O)C2=C(C(O)=C1C)N1C[C@H]3N[C@H]3C1(OC)[C@H]2COC(N)=O (some centres not stated) | 211% | 217% | – | 12.8 mg/kg | 16 | – | – | 0.8 mg/kg | – | – | – | – | -29% | –
COC12[C@@H](COC(N)=O)C3=C(C(=O)C(C)=C(NCCCl)C3=O)N1C[C@@H]1[C@H]2N1C (some centres not stated) | >300% | – | – | 51.2 mg/kg | 8 | – | – | – | – | – | – | – | – | –
CC/N=C1/C(=O)C2=C(C(O)=C1C)N1C[C@H]3N[C@H]3C1(OC)[C@H]2COC(N)=O (some centres not stated) | 322% | 250% | – | 12.8 mg/kg | 32 | – | – | 0.8 mg/kg | 0.35 | – | – | – | – | –
COC12[C@@H]3N[C@@H]3CN1C1=C(C(=O)C(NCCCl)=C(C)C1=O)[C@@H]2COC(N)=O (some centres not stated) | 245% | – | – | 12.8 mg/kg | 8 | – | – | – | 0.74 | – | – | – | -7% | –
COC(C/N=C1/C(=O)C2=C(C(O)=C1C)N1C[C@H]3N[C@H]3C1(OC)[C@H]2COC(N)=O)OC (some centres not stated) | 224% | 200% | 6 mg/kg | 6.4 mg/kg | 8 | 24 mg/kg | 151% | 0.8 mg/kg | – | – | – | – | -44% | –
COCC/N=C1/C(=O)C2=C(C(O)=C1C)N1C[C@H]3N[C@H]3C1(OC)[C@H]2COC(N)=O (some centres not stated) | 268% | 205% | 6 mg/kg | 12.8 mg/kg | 16 | 12 mg/kg | 143% | 0.8 mg/kg | -0.12 | -0.4 g | 190% | -2 g | -57% | -1.7 g
COC12[C@@H]3N[C@@H]3CN1C1=C(C(=O)/C(=N/CCF)C(C)=C1O)[C@@H]2COC(N)=O (some centres not stated) | 268% | >316% | – | 6.4 mg/kg | 16 | – | – | 0.4 mg/kg | 0.18 | – | – | – | – | –
CCSCC/N=C1/C(=O)C2=C(C(O)=C1C)N1C[C@@H]3[C@@H](N3C)C1(OC)[C@H]2COC(N)=O (some centres not stated) | 322% | 200% | 24 mg/kg | 25 mg/kg | 4 | 48 mg/kg | 143% | 6.4 mg/kg | – | – | – | – | – | –
